Consider two compounds from ChEMBL document CHEMBL6092224, “The Discovery and Preclinical Profile of ALG-000184, a Prodrug of the Potent Hepatitis B Virus Capsid Assembly Modulator ALG-001075” (J Med Chem, 2024).

Activity calls are given as the source filed them. Bounds are passed on as bounds.

By Papp A→B is commonly meant the apparent permeability from the apical to the basolateral side of a cell layer. One may read the EC50 as the concentration giving half of the maximal effect. Broadly, the AUC(0-inf) is the area under the concentration-time curve extrapolated to infinity. In general, half-life refers to the time needed for the level to fall by half in the phase considered. The term bioavailability denotes the share of a dose that reaches the circulation, judged against a reference dose that is usually intravenous. One may read the IC50 as the concentration that inhibits the measured activity by half.

A short description of data set [1]: Apparent permeability across apical to basal side in human Caco-2 cells at 2 uM incubated for 1 hr. It is filed as ADME, cell-based. In outline:
(§1)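 Bidirectional transport across Caco-2 cells in HBSS, pH 7.4, 0.1% final DMSO. Compound was tested at 1 or 2 μM for 1 h at 37 °C, 5% CO2. Apical and basal samples gave apparent permeability A→B and B→A, and the efflux ratio.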
(In general: Caco-2 monolayers are a common model of the intestinal barrier.)

Data set [2] is described as follows: Stability in simulated gastric fluid for >=13 hrs. The format is physicochemical. To be noted: simulated gi fluid. In outline: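 Stability tested in simulated gastric fluid containing pepsin and simulated intestinal fluid containing pancreatin.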
Data set [3] deals with Hepatitis B virus. Put plainly: Antiviral activity against HBV infected in human primary hepatocyte cells assessed as decrease in HBsAg level pre-infected cells with virus followed by compound treatment for 3 days and subsequent replacement of medium with compound measured after 4 days by CLIA. It is filed as functional, organism-based.
The nature of data set [4]: Apparent permeability across apical to basal side in human Caco-2 cells at 1 uM incubated for 1 hr. It is filed as ADME, cell-based. The essentials: as §1
A short description of data set [5]: Plasma protein binding in mouse at 1 uM incubated for 4 to 24 hrs by equilibrium dialysis method. The format is ADME, cell-free. The settings on record: time 4-24 hrs, read-out: PPB (converted). In outline: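 Rapid equilibrium dialysis in mouse, rat, dog, monkey or human plasma for 4 or 24 h; test concentrations 1, […].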
A short description of data set [6]: Volume of distribution at steady state in Sprague-Dawley rat at 1 mg/kg, iv by LC-MS/MS analysis. The format is ADME, organism-based. To be noted: in vivo, read-out: Vdss. The essentials: (§2)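 Fasted males (C57BL6 mice, Sprague−Dawley rats, beagle dogs, cynomolgus monkeys) given a single IV dose of 1 mg/kg in 80% PEG 400 in water. Plasma concentrations measured by LC-MS/MS. Vss derived by noncompartmental analysis using nominal dose and nominal sampling times.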

Data set [7] in a line: Volume of distribution at steady state in Beagle dog at 1 mg/kg, iv by LC-MS/MS analysis. The format is ADME, organism-based, Canis lupus familiaris. The settings on record: in vivo, read-out: Vdss. The essentials:
as §2

Data set [8] can be described thus: AUC (infinity) in Beagle dog at 1 mg/kg, iv by LC-MS/MS analysis. The format is ADME, organism-based, Canis lupus familiaris. To be noted: in vivo. The essentials: (§3)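 Single dose to fasted male C57BL6 mice, Sprague-Dawley rats, beagle dogs and cynomolgus monkeys, either IV at 1 mg/kg or PO as a solution at 5 mg/kg, in 80% PEG 400 in water. Plasma concentrations were measured by LC-MS/MS. PK parameters come from noncompartmental analysis using nominal doses and nominal sampling times.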

A short description of data set [9]: Half life in Cynomolgous monkey at 1 mg/kg, iv by LC-MS/MS analysis. To be noted: cynomolgus monkey, in vivo. The format is ADME, organism-based, Macaca fascicularis. The essentials:
as §3

The nature of data set [10]: AUC (infinity) in Cynomolgous monkey at 5 mg/kg, po by LC-MS/MS analysis. The format is ADME, organism-based, Macaca fascicularis. To be noted: cynomolgus monkey, in vivo. In outline: as §3
Data set [11] is described as follows: Oral bioavailability in Cynomolgous monkey at 5 mg/kg by LC-MS/MS analysis. The format is ADME, organism-based, Macaca fascicularis. The settings on record: cynomolgus monkey, in vivo. The essentials:
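Fasted male C57BL6 mice, Sprague–Dawley rats, beagle dogs, cynomolgus monkeys; single IV dose 1 mg/kg or PO solution 5 mg/kg in 80% PEG 400 in water; plasma concentrations measured, noncompartmental analysis with nominal doses and times; F from PO vs IV AUC.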

For data set [12], the system named is Mus musculus. Put plainly: Effect on HBsAg level in C57BL/6 mouse infected with AAV-Hepatitis B virus at 15 to 50 mg/kg, po qd for 56 days followed by induction of compound washout period for 14 days. The settings on record: dose 15-50 mg/kg, time 70.0 day. It is filed as functional, organism-based.
Data set [13] has as its target Nuclear receptor subfamily 1 group I member 2 (Homo sapiens, UniProt O75469). Put plainly: Induction of PXR (unknown origin).
Data set [14] concerns the target Broad substrate specificity ATP-binding cassette transporter ABCG2 (Homo sapiens, UniProt Q9UNQ0). Put plainly: Inhibition of BCRP in human Caco-2 cells using estrone 3-sulfate as substrate. The format is cell-based. In outline: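 Inhibition of estrone 3-sulfate (5.00 μM) transport in Caco-2 cells was measured at eight concentrations (0.0229–50.0 μM or 0.0457–100 μM). Percent inhibition relative to vehicle control was used to calculate IC50.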

Data set [15] addresses Bile salt export pump (Homo sapiens, UniProt O95342). Put plainly: Inhibition of BSEP (unknown origin) transfected in HEK293 cells. It is filed as cell-based.
In data set [16] the target is Multidrug and toxin extrusion protein 2 (Homo sapiens, UniProt Q86VL8). Put plainly: Inhibition of MATE2 (unknown origin) transfected in HEK293 cells. It is filed as cell-based.
Sequence of Multidrug and toxin extrusion protein 2 (Q86VL8 whole entry): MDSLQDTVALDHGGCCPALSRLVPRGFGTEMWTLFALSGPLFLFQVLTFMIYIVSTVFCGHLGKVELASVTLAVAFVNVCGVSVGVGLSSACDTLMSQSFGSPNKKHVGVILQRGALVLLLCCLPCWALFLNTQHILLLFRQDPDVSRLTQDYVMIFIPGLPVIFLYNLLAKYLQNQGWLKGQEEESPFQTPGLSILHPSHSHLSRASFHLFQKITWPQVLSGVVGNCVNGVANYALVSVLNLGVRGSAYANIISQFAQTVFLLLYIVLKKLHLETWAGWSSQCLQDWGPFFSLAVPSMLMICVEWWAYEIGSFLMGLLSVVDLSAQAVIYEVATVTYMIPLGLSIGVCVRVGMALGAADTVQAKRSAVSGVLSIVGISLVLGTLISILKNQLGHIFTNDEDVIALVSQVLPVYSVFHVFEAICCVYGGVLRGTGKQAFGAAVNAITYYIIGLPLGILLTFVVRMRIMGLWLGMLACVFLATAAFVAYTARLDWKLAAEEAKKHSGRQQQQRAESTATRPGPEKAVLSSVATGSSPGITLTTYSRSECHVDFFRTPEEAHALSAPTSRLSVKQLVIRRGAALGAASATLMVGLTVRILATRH
Data set [17] can be described thus: Effect on cell proliferation in bone marrow (unknown origin) upto 10 uM. The format is toxicity, tissue-based.
Data set [18] is described as follows: Metabolic stability in human assessed as half life at 1 uM incubated upto 180 mins.

Sequence of Nuclear receptor subfamily 1 group I member 2 (O75469 whole entry): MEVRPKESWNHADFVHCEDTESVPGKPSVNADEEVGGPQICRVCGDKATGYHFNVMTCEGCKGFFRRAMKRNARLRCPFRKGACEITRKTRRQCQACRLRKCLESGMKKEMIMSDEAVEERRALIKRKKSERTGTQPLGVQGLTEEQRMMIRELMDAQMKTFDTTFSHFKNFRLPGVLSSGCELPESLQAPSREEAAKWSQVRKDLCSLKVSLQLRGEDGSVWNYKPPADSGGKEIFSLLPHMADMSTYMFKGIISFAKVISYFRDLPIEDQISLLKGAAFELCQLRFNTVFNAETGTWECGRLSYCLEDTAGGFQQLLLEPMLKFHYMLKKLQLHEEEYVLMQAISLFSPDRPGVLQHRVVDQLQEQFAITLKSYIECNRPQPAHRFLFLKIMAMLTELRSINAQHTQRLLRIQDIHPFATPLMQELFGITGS
Sequence of Bile salt export pump (O95342 whole entry): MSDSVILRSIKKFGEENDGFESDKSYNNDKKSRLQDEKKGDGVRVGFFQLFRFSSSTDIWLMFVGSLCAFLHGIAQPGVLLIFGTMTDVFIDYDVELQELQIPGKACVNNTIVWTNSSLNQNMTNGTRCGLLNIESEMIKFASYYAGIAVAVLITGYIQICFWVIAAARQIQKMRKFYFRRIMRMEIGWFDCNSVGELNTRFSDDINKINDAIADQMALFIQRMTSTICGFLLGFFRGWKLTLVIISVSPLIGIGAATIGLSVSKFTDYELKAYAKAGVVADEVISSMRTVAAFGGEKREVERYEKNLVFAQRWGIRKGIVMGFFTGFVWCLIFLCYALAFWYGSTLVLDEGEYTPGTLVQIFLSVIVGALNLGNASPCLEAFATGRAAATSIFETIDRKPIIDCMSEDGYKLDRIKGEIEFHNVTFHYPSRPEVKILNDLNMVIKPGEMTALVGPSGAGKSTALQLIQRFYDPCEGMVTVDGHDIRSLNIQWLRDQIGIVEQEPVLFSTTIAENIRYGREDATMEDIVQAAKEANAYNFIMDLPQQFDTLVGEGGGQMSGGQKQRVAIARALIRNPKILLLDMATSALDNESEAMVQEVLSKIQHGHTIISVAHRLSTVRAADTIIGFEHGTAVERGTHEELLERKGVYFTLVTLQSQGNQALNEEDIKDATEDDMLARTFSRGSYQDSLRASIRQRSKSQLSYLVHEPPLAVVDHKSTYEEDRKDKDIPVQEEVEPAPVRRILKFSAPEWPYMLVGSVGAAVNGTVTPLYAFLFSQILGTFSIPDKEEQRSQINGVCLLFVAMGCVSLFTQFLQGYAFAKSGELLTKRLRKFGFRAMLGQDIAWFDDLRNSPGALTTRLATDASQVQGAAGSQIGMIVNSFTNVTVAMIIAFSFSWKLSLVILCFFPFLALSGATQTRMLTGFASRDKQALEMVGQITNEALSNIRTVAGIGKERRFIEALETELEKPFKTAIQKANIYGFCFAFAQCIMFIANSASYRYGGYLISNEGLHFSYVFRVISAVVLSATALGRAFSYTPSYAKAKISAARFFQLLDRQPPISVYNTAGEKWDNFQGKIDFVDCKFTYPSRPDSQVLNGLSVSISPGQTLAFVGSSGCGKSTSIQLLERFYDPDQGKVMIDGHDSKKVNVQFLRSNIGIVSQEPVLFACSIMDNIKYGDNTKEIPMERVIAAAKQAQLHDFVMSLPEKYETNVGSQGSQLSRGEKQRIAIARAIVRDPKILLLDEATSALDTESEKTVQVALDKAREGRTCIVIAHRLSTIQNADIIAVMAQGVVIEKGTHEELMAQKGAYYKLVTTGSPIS
Sequence of Broad substrate specificity ATP-binding cassette transporter ABCG2 (Q9UNQ0 whole entry): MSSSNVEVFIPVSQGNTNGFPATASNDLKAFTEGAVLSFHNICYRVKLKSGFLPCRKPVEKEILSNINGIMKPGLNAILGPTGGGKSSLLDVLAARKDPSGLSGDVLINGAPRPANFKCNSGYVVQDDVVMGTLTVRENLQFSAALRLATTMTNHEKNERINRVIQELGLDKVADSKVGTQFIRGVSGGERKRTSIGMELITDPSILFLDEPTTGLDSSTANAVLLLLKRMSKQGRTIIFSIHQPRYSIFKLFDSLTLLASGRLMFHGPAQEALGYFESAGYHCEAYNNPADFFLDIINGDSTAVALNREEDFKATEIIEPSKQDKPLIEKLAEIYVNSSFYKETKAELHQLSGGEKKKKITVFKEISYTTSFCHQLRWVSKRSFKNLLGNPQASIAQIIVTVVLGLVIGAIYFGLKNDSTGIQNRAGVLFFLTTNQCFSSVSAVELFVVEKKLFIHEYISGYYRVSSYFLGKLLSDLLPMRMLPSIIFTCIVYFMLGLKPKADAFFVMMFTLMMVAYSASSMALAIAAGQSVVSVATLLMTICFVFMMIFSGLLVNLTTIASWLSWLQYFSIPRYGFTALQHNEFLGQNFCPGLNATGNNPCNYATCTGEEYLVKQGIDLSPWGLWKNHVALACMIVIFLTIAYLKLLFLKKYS

Consider `C#CC1(N(COP(=O)([O-])[O-])C(=O)C(=O)c2c(C)c(C(=O)Nc3ccc(F)c(C#N)c3)n(C)c2C)COC1.[Na+].[Na+]`, for which the apparent permeability from apical to basolateral (Papp A→B) at 1 h, 2 µM in [1] was 4.6 ×10⁻⁶ cm/s. Also, the Stability result in data set [2] is “Stable”.

As to `C#CC1(NC(=O)C(=O)c2c(C)c(C(=O)Nc3ccc(F)c(C#N)c3)n(C)c2C)COC1`, the EC50 in data set [3] was determined as 0.07 µM. Further, the apparent permeability from apical to basolateral (Papp A→B) at 1 h, 1 µM in data set [4] amounted to 1.8 ×10⁻⁶ cm/s. Besides, the fraction unbound at 1 µM in [5] is 0.354. The Vd in data set [6] was 0.5 L/kg; in data set [7] it was 1.03 L/kg. For the same compound, the total exposure AUC(0-inf) in data set [8] came to 8520 ng·h/mL; in data set [10] it was 2190 ng·h/mL. In [9], the half-life is 1.85 h. For the same compound, the bioavailability in data set [11] is 19.6%. Besides, in data set [12], the result was inactive. Also, the Activity result is reported as “Not_active” in data set [13] and “Non-toxic” in [17]. For the same compound, the IC50 in data set [14], in [15] and in [16] was greater than 11.8 µM throughout. Besides, the half-life at 1 µM in [18] was greater than 6 h.
